Compound activity as filed in PubChem.
STAT3 blocker – inhibitors of IL-6 induced STAT3 signaling; hit rate 0.89% among 190,000; AID 862; U3A cells, IL-6 STAT3-luciferase reporter, luminescence; host cell line lacks STAT1; inhibition, % at 5.5 µM;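 active means inhibition above the mean inhibition across all screened compounds plus 3 SD, cut at about 44% in these data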;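 further: 0% = DMSO only wells and 100% = 100 µM nifuroxazide control wells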
FLuc act counter – firefly luciferase counter-screen for stimulation assays. activation factor at 10 µM. ATPlite luciferase biochemical, luminescence, 10 min; 0 = ATP-free wells, 1 = DMSO control. P08659. 200,000 tested, under 10 active;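 active means luciferase activation factor, scaled between plate controls, of at least 2 with compound at 10 µM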
Target sequence (P08659 whole entry, looked up): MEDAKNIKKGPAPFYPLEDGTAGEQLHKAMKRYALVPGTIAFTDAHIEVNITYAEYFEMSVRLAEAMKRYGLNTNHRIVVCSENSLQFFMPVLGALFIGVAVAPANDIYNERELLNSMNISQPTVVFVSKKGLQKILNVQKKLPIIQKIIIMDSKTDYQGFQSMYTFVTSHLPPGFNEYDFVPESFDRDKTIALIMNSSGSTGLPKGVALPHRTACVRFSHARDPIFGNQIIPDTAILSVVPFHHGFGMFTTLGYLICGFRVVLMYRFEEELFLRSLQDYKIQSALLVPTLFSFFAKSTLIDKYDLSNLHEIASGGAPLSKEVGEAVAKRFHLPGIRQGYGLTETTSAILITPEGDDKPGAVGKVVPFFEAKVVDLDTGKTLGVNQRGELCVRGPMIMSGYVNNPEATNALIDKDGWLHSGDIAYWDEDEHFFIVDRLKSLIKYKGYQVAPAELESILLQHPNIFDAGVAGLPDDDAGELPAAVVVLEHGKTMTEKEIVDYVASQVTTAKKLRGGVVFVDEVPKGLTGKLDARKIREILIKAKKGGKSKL
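assay system = Luciferase/luciferin detection reagent, cell-free biochemical luciferase assay | also added = ATP substrate | times = 10 min post-reagent at room temperature | measured by = luminescence from luciferase reaction | measure = luciferase activation, seen as luminescence increase over controls | benchmarks = low control with PBS replacing ATP, high control enzyme plus ATP without compound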
STAT1 activator – increases IFN-gamma driven STAT1 reporter signal; hit rate 2.6% among 200,000; NIH 3T3 STAT1-luciferase reporter, luminescence; 100% = IFN-gamma alone, no compound; activation (% of control), % at 5.5 µM;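 active means activation above the screen-wide mean activation plus 3 SD, cut at about 130% in these data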;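 further: raw ratio to IFN-gamma control signal so 100% means no change and 0% no light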
STAT1 blocker – STAT1 signaling inhibition | inhibition, % at 5.5 µM | hit rate 0.35% among 200,000 | NIH 3T3 STAT1-luciferase reporter, IFN-gamma, luminescence | AID 920;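 active means inhibition above a set limit, the mean inhibition across all tested compounds plus 3 SD, cut at about 34% in these data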;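 further: 0% = IFN-gamma with DMSO and 100% = IFN-gamma with 300 µM nifuroxazide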
FLuc inhib CS – inhibits firefly luciferase, flagging false hits in luciferase inhibition screens; ATPLite firefly luciferase biochemical luminescence, 10 min; hit rate 1.5% among 200,000; inhibition, % at 10 µM;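 active means inhibition above about 50% when tested at 10 µM, limit read from the data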
STAT3 activator – increases IL-6 driven STAT3 reporter signal | hit rate 0.91% among 190,000 | activation (% of control), % at 5.6 µM | U3A cells, IL-6 STAT3-luciferase reporter, luminescence; 100% = signal with IL-6 EC80 alone;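 active means activation above the screen-wide mean of compound activation plus 3 SD, cut at about 130% in these data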;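 further: 0% = background luminescence of wells with medium and substrate only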
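Test system: Human STAT1-deficient U3A cells with stable STAT3-luciferase reporter | Also added: Interleukin-6, 33 ng/mL | Timing: Compound pre-incubation 1 h before IL-6, then 6 h stimulation at 37 °C | Technique: Luciferase reporter luminescence | Read-out: Percent of IL-6-only median luminescence | Benchmarks: IL-6-only wells as 100% reference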
The depositor's hits bear a star; / = no result given. This is a sample that favours compounds with a hit; in the whole collection about 4.9% have one here.

SMILES | STAT3 blocker | FLuc act counter | STAT1 activator | STAT1 blocker | FLuc inhib CS | STAT3 activator
COc1ccc(N2CCN(C(=O)CN(C3CCCCC3)S(C)(=O)=O)CC2)cc1 | 5 | 1.1 | 94 | 5 | -7 | 98
Cc1ccnc(SCc2nc3ccccc3s2)n1 | -32 | 0.8 | 130* | -33 | 16 | 136*
C=CCc1c(C)[nH]c(=O)[nH]c1=O | 11 | 1.1 | 112 | -12 | -6 | 91
C/C(NC(=O)c1cccs1)=C1\C(=O)C[C@@H]2[C@H]1C2(C)C | -4 | 0.9 | 130* | -33 | 8 | 110
O=C(Oc1ccc(OC(=O)N2CCCCC2)cc1)N1CCCCC1 | -1 | 1 | 100 | -1 | 0 | 106
O=C(Nc1cccc([N+](=O)[O-])c1)C(=O)N1CCCCC1 | -10 | 1 | 132* | -38 | -1 | 114
Cc1cc(C(=O)Nc2sc(C)c(-c3ccc(F)cc3)c2C(N)=O)no1 | -1 | 0.6 | 161* | -67 | 40 | 105
COc1ccccc1S(=O)(=O)Nc1ccc2cn[nH]c2c1 | -26 | 1.1 | 98 | 2 | -7 | 126
O=C(N/N=C/c1cc([N+](=O)[O-])ccc1O)c1ccc2c(c1)OCCO2 | -4 | 0.3 | 104 | -4 | 70* | 100
Clc1ccc2nc(SCc3nnc(-c4ccccc4)o3)[nH]c2c1 | 9 | 1.1 | 92 | 9 | -8 | 93
O=C(Nc1ccc(-c2noc(CCc3ccccc3)n2)cc1)c1ccco1 | 7 | 0.6 | 136* | -40 | 40 | 100
CN(C)CCNC(=O)c1cc2c(s1)-c1ccccc1OC2 | 15 | 1 | 109 | -10 | -4 | 94
CN(C)/C=N/C(=S)Nc1ccc(Br)cc1F | -4 | 0.9 | 130* | -35 | 7 | 104
CC(=O)c1ccc(NC(=O)CSc2nc(N)c3cc4c(nc3n2)CCCC4)cc1 | -8 | 0.5 | 120 | -18 | 48 | 105
Cc1ccc(C2=NC(=O)/C(=C/c3cc(O)c(O)c(Br)c3)S2)cc1 | -9 | 0.5 | 100 | -1 | 50* | 110
CCOC(=O)c1c(N)sc(C(=O)Nc2ccccc2F)c1C | 36 | 0.2 | 101 | -1 | 75* | 71
O=C(CSc1ncccc1C(=O)O)NC12CC3CC(CC(C3)C1)C2 | -2 | 1 | 98 | -1 | 2 | 106
Cc1cccc(C(=O)O/N=C(\N)c2ccc(Br)cc2)c1 | -25 | 0.8 | 121 | -23 | 25 | 122
Cc1ccc(C(=O)N2c3ccccc3CC2C)o1 (stereo not drawn) | 14 | 0.5 | 148* | -58 | 46 | 92
CC(=O)Nc1ccc(NC(=O)C2CCN(C(=O)c3cccs3)CC2)cc1 | -2 | 1.1 | 104 | -6 | -9 | 103
CCc1ccc(/C=N/NC(=O)c2cc(-c3ccncc3)nc3ccccc23)s1 | -28 | 1 | 112 | -13 | -3 | 124
Cc1ccc(NC(=O)C(=O)N2CCCC2)cc1Cl | 10 | 0.9 | 148* | -53 | 10 | 93
Fc1ccc(Nc2ccc3ccccc3n2)c(F)c1 | 72* | 0.3 | 58 | 44* | 70* | 41
CC(C)(C)NC(=O)Cn1c(=O)c(=O)n(Cc2ccccc2)c2ccc(Cl)cc21 | 9 | 1 | 105 | -6 | -5 | 94
COc1ccc(Cl)cc1C(=O)Nc1ccc2c(c1)OCO2 | -55 | 0.6 | 135* | -38 | 38 | 151*
CN(c1ccccc1)P(=O)(N(C)c1ccccc1)N(C)c1ccccc1 | -1 | 1 | 94 | 6 | 2 | 102
CC1(C)Cc2nc3sc4c(N(CCO)CCO)ncnc4c3cc2CO1 | -1 | 1 | 110 | -10 | 2 | 103
COc1cccc(/C=C2\SC(=S)N(c3cccnc3)C2=O)c1OC | -4 | 0.3 | 102 | -4 | 67* | 105
Fc1ccc(Nc2nc3ccccc3s2)cc1 | 0 | 0.9 | 146* | -46 | 9 | 105
